From ChEMBL document CHEMBL4765395, “Design, diversity-oriented synthesis and biological evaluation of novel heterocycle derivatives as non-nucleoside HBV capsid protein inhibitors” (Eur J Med Chem, 2020)
Values belong to the compound of their own block, whether it stands above or below them. Active and inactive are the calls of the source. No cut-off for these calls is given here.

Tests used:
[1] = Selectivity index, ratio of CC50 for human HepG2.2.15 cells to IC50 for antiviral activity against HBV infected in human HepG2.2.15 cells assessed as reduction in intracellular viral DNA level; assay type: toxicity, cell-based; settings: read-out: Ratio CC50/IC50
[2] = Cytotoxicity against human HepG2.2.15 cells assessed as reduction in cell viability incubated for 4 days prior to compound washout followed by compound addition and measured after 4 days by CCK8 assay; assay type: cell-based, HepG2 2.2.15; settings: time 8 day
Summary of the method: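 Cytotoxicity in HepG2.2.15 cells was measured with five doses (100, 20, 4, 0.8, 0.16 µM) over 8 days, with medium changed on day 4. CCK-8 (10%) was added 0.5 h before the end, OD was read at 450/630 nm, and CC50 is the concentration killing 50% of cells against untreated controls.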

HepG2 2.2.15 [3] = test: Cytotoxicity against human HepG2.2.15 cells assessed as reduction in cell viability at 100 uM incubated for 4 days prior to compound washout followed by compound addition and measured after 4 days by CCK8 assay relative to control; assay type: cell-based; settings: hepg2 2.2.15, 192 h, time 8 day
Summary of the method: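 Three wells of 4000 HepG2.2.15 cells per well received a single 100 µM concentration for 8 days, with medium replaced on day 4. CCK-8 (10%) was added 0.5 h before the end, and OD was read at 450 and 630 nm. Percent cell death was calculated against untreated cells.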

Hepatitis B virus [4] = test: Antiviral activity against HBV infected in human HepG2.2.15 cells assessed as reduction in HBeAg secretion incubated for 4 days prior to compound washout followed by compound addition and measured after 4 days by ELISA; assay type: functional, organism-based
Summary of the method: (§1)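 Five doses (100, 20, 4, 0.8, 0.16 µM) were added in triplicate to HepG2.2.15 cultures for 8 days, with fresh medium on day 4 and untreated controls. Day-8 supernatants were assayed for HBsAg and HBeAg by ELISA kit with absorbance read-out. IC50 is the concentration giving 50% inhibition of antigen secretion.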

Hepatitis B virus [5] = test: Antiviral activity against HBV infected in human HepG2.2.15 cells assessed as […] incubated for 4 days prior to compound washout followed by compound addition and measured after 4 days by fluorogenic probe based RT-qPCR analysis; assay type: functional, organism-based
Hepatitis B virus [6] = test: Antiviral activity against HBV infected in human HepG2.2.15 cells assessed as […] at 100 uM incubated for 4 days prior to compound washout followed by compound addition and measured after 4 days by fluorogenic probe based RT-qPCR analysis relative to control; assay type: functional; settings: for inhibition at 100 µM: HepG2.2.15, 192 h, time 8 day
Hepatitis B virus [7] = test: Antiviral activity against HBV infected in human HepG2.2.15 cells assessed as reduction in HBsAg secretion incubated for 4 days prior to compound washout followed by compound addition and measured after 4 days by ELISA; assay type: functional, organism-based; summary of the method: as §1
HepG2 2.2.15 [8] = test: Cytotoxicity against human HepG2.2.15 cells assessed as reduction in cell viability at 50 uM incubated for 4 days prior to compound washout followed by compound addition and measured after 4 days by CCK8 assay relative to control; assay type: cell-based; settings: hepg2 2.2.15, 192 h, time 8 day
Hepatitis B virus [9] = test: Antiviral activity against HBV infected in human HepG2.2.15 cells assessed as reduction in intracellular viral DNA level at 50 uM incubated for 4 days prior to compound washout followed by compound addition and measured after 4 days by fluorogenic probe based RT-qPCR analysis relative to control; assay type: functional; settings: for inhibition: time 8.0 day
HepG2 2.2.15 [10] = test: Cytotoxicity against human HepG2.2.15 cells assessed as reduction in cell viability at 20 uM incubated for 4 days prior to compound washout followed by compound addition and measured after 4 days by CCK8 assay relative to control; assay type: cell-based; settings: hepg2 2.2.15, 192 h, time 8 day
Hepatitis B virus [11] = test: Antiviral activity against HBV infected in human HepG2.2.15 cells assessed as reduction in intracellular viral DNA level at 20 uM incubated for 4 days prior to compound washout followed by compound addition and measured after 4 days by fluorogenic probe based RT-qPCR analysis relative to control; assay type: functional; settings: for inhibition: time 8.0 day
[12] = Selectivity index, ratio of CC50 for human HepG2.2.15 cells to IC50 for antiviral activity against HBV infected in human HepG2.2.15 cells assessed as reduction in HBsAg secretion; assay type: toxicity, cell-based; settings: read-out: Ratio CC50/IC50
[13] = Selectivity index, ratio of CC50 for human HepG2.2.15 cells to IC50 for antiviral activity against HBV infected in human HepG2.2.15 cells assessed as reduction in HBeAg secretion; assay type: toxicity, cell-based; settings: read-out: Ratio CC50/IC50
[14] = Cytotoxicity against human HepG2.2.15 cells assessed as reduction in cell viability incubated for 4 days prior to compound washout followed by compound addition and measured after 4 days by […]; assay type: cell-based, HepG2 2.2.15; settings: time 8 day
Hepatitis B virus [15] = test: Binding affinity to recombinant HBV capsid protein assessed as response value at 50 uM by surface plasmon resonance analysis (reference value: 14.56)
Summary of the method: (§2)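 Recombinant HBV capsid protein purified and amine-coupled to a CM5 sensor chip. Six doses of test compound run with running buffer containing 5% DMSO, plus eight solvent-calibration solutions and 50% DMSO solution. Samples centrifuged 15 min before loading. PBS and NaAc-HAc buffers used. Binding read as SPR response.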

Hepatitis B virus [16] = test: Binding affinity to recombinant HBV capsid protein assessed as response value at 6.25 uM by surface plasmon resonance analysis (reference value: 14.56); summary of the method: as §2
Hepatitis B virus [17] = test: Antiviral activity against HBV infected in human HepG2.2.15 cells assessed as reduction in intracellular viral DNA level incubated for 8 days by fluorogenic probe based RT-qPCR analysis; settings: HepG2.2.15, 192 h
[18] = (§3) Binding affinity to recombinant HBV capsid protein by surface plasmon resonance analysis; parameters: species or system Hepatitis B virus; summary of the method: as §2
Hepatitis B virus [19] = test: as §3; summary of the method: as §2
Hepatitis B virus [20] = test: Binding affinity to recombinant HBV capsid protein assessed as response value at 100 uM by surface plasmon resonance analysis (reference value: 14.56); summary of the method: as §2
Hepatitis B virus [21] = test: Binding affinity to recombinant HBV capsid protein assessed as response value at 12.5 uM by surface plasmon resonance analysis (reference value: 14.56); summary of the method: as §2
Hepatitis B virus [22] = test: Binding affinity to recombinant HBV capsid protein assessed as response value at 25 uM by surface plasmon resonance analysis (reference value: 14.56); summary of the method: as §2
Hepatitis B virus [23] = test: Binding affinity to recombinant HBV capsid protein assessed as response value at 9.9 uM by surface plasmon resonance analysis (reference value: 11.31); summary of the method: as §2
Hepatitis B virus [24] = test: Binding affinity to recombinant HBV capsid protein assessed as response value at 22.2 uM by surface plasmon resonance analysis (reference value: 11.31); summary of the method: as §2
Hepatitis B virus [25] = test: Binding affinity to recombinant HBV capsid protein assessed as response value at 14.8 uM by surface plasmon resonance analysis (reference value: 11.31); summary of the method: as §2
Hepatitis B virus [26] = test: Binding affinity to recombinant HBV capsid protein assessed as response value at 6.6 uM by surface plasmon resonance analysis (reference value: 11.31); summary of the method: as §2

IC50 (Hepatitis B virus [4]): > 100 µM
IC50 (Hepatitis B virus [5]): 0.6 µM
IC50 (Hepatitis B virus [7]): > 100 µM
SMILES: Nc1ccn([C@@H]2CS[C@H](CO)O2)c(=O)n1 [LAMIVUDINE]
selectivity ratio [1]: > 167
CC50 at 192 h [2]: > 100 µM
Activity (HepG2 2.2.15 [3]): 12.7%
inhibition at 100 µM (Hepatitis B virus [6]): 87.9%

SMILES: O=C(NCc1ccc(F)cc1)c1ccc(-c2ccccc2)nc1-c1ccccc1
Activity (HepG2 2.2.15 [8]): 4.4%
inhibition (Hepatitis B virus [9]): inactive

SMILES: O=C(NC1CC1)c1cn(-c2cccc(F)c2)nc1NCc1ccccc1
Activity (HepG2 2.2.15 [3]): 40.8%
inhibition at 100 µM (Hepatitis B virus [6]): 38.8%

SMILES: CC(C)Cc1nc(NC(=O)c2ccc(F)cc2)sc1C(=O)NCc1ccc(F)cc1
Activity (HepG2 2.2.15 [10]): 20.7%
inhibition at 20 µM (Hepatitis B virus [11]; HepG2.2.15, 192 h, time 8 day): 29.2%

IC50 (Hepatitis B virus [4]): 30.1 µM
IC50 (Hepatitis B virus [5]): 2.7 µM
IC50 (Hepatitis B virus [7]): 21 µM
SMILES: CC(C)Cc1sc(-c2nccs2)nc1C(=O)NCc1ccc(F)cc1F
selectivity ratio [1]: 16.8
CC50 at 192 h [2]: 45.4 µM
selectivity ratio [12]: 2.2
Activity (HepG2 2.2.15 [3]): 24.9%
inhibition at 100 µM (Hepatitis B virus [6]): 83.8%
selectivity ratio [13]: 1.5

SMILES: COC(=O)c1nc(-c2ccccc2OC)cnc1NC(=O)c1ccccc1
Activity (HepG2 2.2.15 [8]): 5.7%
inhibition (Hepatitis B virus [9]): inactive

SMILES: CCOC(=O)c1cn(-c2cccc(F)c2)nc1SC1CCCCC1
Activity (HepG2 2.2.15 [3]): 18.1%
inhibition (Hepatitis B virus [6]; time 8.0 day): inactive

SMILES: CC(C)Cc1nc(-c2cccc(F)c2)ncc1C(=O)NCc1ccc(F)cc1
Activity (HepG2 2.2.15 [8]): Non-Toxic
inhibition at 50 µM (Hepatitis B virus [9]; HepG2.2.15, 192 h, time 8 day): 35.6%

SMILES: CC(C)Cc1sc(-c2nccs2)nc1C(=O)NCc1ccc(F)cc1
CC50 at 192 h [14]: 50.4 µM
Activity (Hepatitis B virus [15]): 41.4 RU
selectivity ratio [1]: 25.7
Activity (Hepatitis B virus [16]): 17.7 RU
CC50 at 192 h [2]: 59.2 µM
IC50 (Hepatitis B virus [17]): 1.33 µM
Kd [18]: 50.6 µM
Activity (Hepatitis B virus [19]): Dose-dependent effect
selectivity ratio [12]: 1.9
Activity (HepG2 2.2.15 [3]): 98.8%
IC50 (Hepatitis B virus [4]): 31.7 µM
IC50 (Hepatitis B virus [5]): 2.3 µM
inhibition at 100 µM (Hepatitis B virus [6]): 97.3%
Activity (Hepatitis B virus [20]): 63.5 RU
Activity (Hepatitis B virus [21]): 23.9 RU
IC50 (Hepatitis B virus [7]): 31.7 µM
selectivity ratio [13]: 1.9
Activity (Hepatitis B virus [22]): 38.4 RU

SMILES: CC(C)Cc1nc(-c2ccsc2)sc1C(=O)NCc1ccc(F)cc1
Activity (HepG2 2.2.15 [10]): 6.7%
inhibition (Hepatitis B virus [11]): inactive

SMILES: CC(C)Cc1nc(NS(=O)(=O)c2ccc(F)cc2)sc1C(=O)NCc1ccc(F)cc1
Activity (HepG2 2.2.15 [10]): 17.5%
inhibition (Hepatitis B virus [11]): inactive

SMILES: CC(C)Cc1nc(-c2cccs2)sc1C(=O)NCc1ccc(F)cc1
Activity (HepG2 2.2.15 [10]): 17.8%
inhibition (Hepatitis B virus [11]): inactive

SMILES: Cc1ccc(-c2nc(CC(C)C)c(C(=O)NCc3ccc(F)cc3)s2)s1
Activity (HepG2 2.2.15 [10]): Non-Toxic
inhibition (Hepatitis B virus [11]): inactive

SMILES: CC(C)Cc1sc(-c2nccs2)nc1C(=O)Nc1ccc(F)cc1
selectivity ratio [1]: 36.7
Activity (Hepatitis B virus [23]): 18.8 RU
CC50 at 192 h [2]: 80.8 µM
Kd [18]: 60 µM
Activity (Hepatitis B virus [19]): Dose-dependent effect
selectivity ratio [12]: < 0.8
Activity (HepG2 2.2.15 [3]): Non-Toxic
IC50 (Hepatitis B virus [4]): > 100 µM
IC50 (Hepatitis B virus [5]): 2.2 µM
inhibition at 100 µM (Hepatitis B virus [6]): 89.8%
Activity (Hepatitis B virus [24]): 26.4 RU
IC50 (Hepatitis B virus [7]): > 100 µM
Activity (Hepatitis B virus [25]): 20.6 RU
selectivity ratio [13]: < 0.8
Activity (Hepatitis B virus [26]): 15.4 RU
